The record followed here is ChEMBL document CHEMBL3102746, “Anticomplement monoterpenoid glucosides from the root bark of Paeonia suffruticosa” (J Nat Prod, 2014).

Holding throughout (type): functional, cell-based
Assay [1] in a line: Anticomplement activity in New Zealand White rabbit erythrocytes assessed as concentration required for 50% hemolytic inhibition by alternative pathway after 30 mins. The following applies: Oryctolagus cuniculus, Erythrocyte. Put shortly:
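Samples diluted in GVB-Mg-EGTA and preincubated with 1:10 normal human serum at 37 °C for 10 min. Rabbit erythrocytes (3.0 × 10^8 cells/mL) then added for 30 min at 37 °C. Lysis read as supernatant OD at 405 nm. AP50 expressed as 50% inhibitory concentration. Heparin served as positive control.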

Assay [2] can be described thus: Anticomplement activity in sheep erythrocytes assessed as concentration required for 50% hemolytic inhibition by classical pathway after 30 mins by spectrophotometry. Conditions: Ovis aries; Erythrocyte. The procedure, abridged:
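Sheep erythrocytes sensitized with rabbit anti-sheep erythrocyte antibodies in GVB2+. Test sample dilutions in GVB2+ preincubated with guinea pig serum (1:80) at 37 °C for 10 min, then EA added for 30 min at 37 °C. Supernatant OD read at 405 nm. Blank, 100% lysis and sample controls included. CH50 taken from mean of triplicates at each concentration. Heparin served as positive control.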

Assay [3] can be described thus: Anticomplement activity in sheep erythrocytes in C1q-depleted serum assessed as inhibition of hemolysis by classical pathway at 0.45 mM after 30 mins compound treated in normal human serum. Conditions: Ovis aries, Erythrocyte.
Assay [4] in a line: Anticomplement activity in sheep erythrocytes in C5-depleted serum assessed as inhibition of hemolysis by classical pathway at 0.45 mM after 30 mins compound treated in normal human serum. The following applies: Ovis aries, Erythrocyte.
Assay [5] can be described thus: Anticomplement activity in sheep erythrocytes in C3-depleted serum assessed as inhibition of hemolysis by classical pathway at 0.45 mM after 30 mins compound treated in normal human serum. Conditions: Ovis aries, Erythrocyte.
Assay [6] can be described thus: Anticomplement activity in sheep erythrocytes in C9-depleted serum assessed as inhibition of hemolysis by classical pathway at 0.45 mM after 30 mins compound treated in normal human serum. Conditions: Ovis aries, Erythrocyte.
The nature of assay [7]: Anticomplement activity in sheep erythrocytes in C1q-depleted serum assessed as inhibition of hemolysis by classical pathway at 0.54 mM after 30 mins compound treated in normal human serum. Conditions: Ovis aries, Erythrocyte.
Assay [8] in a line: Anticomplement activity in sheep erythrocytes in C5-depleted serum assessed as inhibition of hemolysis by classical pathway at 0.54 mM after 30 mins compound treated in normal human serum. The following applies: Ovis aries, Erythrocyte.
Assay [9] in a line: Anticomplement activity in sheep erythrocytes in C3-depleted serum assessed as inhibition of hemolysis by classical pathway at 0.54 mM after 30 mins compound treated in normal human serum. The following applies: Ovis aries, Erythrocyte.
Assay [10] can be described thus: Anticomplement activity in sheep erythrocytes in C9-depleted serum assessed as inhibition of hemolysis by classical pathway at 0.54 mM after 30 mins compound treated in normal human serum. The following applies: Ovis aries, Erythrocyte.
The nature of assay [11]: Anticomplement activity in sheep erythrocytes in C9-depleted serum assessed as hemolysis by classical pathway at 1.09 mM after 30 mins compound treated in normal human serum. The following applies: Ovis aries, Erythrocyte.
Assay [12] can be described thus: Anticomplement activity in sheep erythrocytes in C5-depleted serum assessed as hemolysis by classical pathway at 1.09 mM after 30 mins compound treated in normal human serum. Conditions: Ovis aries, Erythrocyte.
The nature of assay [13]: Anticomplement activity in sheep erythrocytes in C1q-depleted serum assessed as hemolysis by classical pathway at 1.09 mM after 30 mins compound treated in normal human serum. The following applies: Ovis aries, Erythrocyte.
Assay [14] can be described thus: Anticomplement activity in sheep erythrocytes in C3-depleted serum assessed as hemolysis by classical pathway at 1.09 mM after 30 mins compound treated in normal human serum. The following applies: Ovis aries, Erythrocyte.
Assay [15] in a line: Anticomplement activity in sheep erythrocytes in C4-depleted serum assessed as hemolysis by classical pathway at 1.09 mM after 30 mins compound treated in normal human serum. The following applies: Ovis aries, Erythrocyte.
Assay [16] can be described thus: Anticomplement activity in sheep erythrocytes in C2-depleted serum assessed as hemolysis by classical pathway at 1.09 mM after 30 mins compound treated in normal human serum. The following applies: Ovis aries, Erythrocyte.

Activity calls are given as the source filed them. No cut-off for these calls is given here. Some results are limits rather than exact numbers.

As to `COc1ccc(C(=O)OC[C@]23C4O[C@]5(O)C[C@](C)(O4)[C@]2(O[C@@H]2O[C@H](COC(=O)c4ccccc4)[C@@H](O)[C@H](O)[C@H]2O)C[C@H]53)cc1`, in assay [1], the AP50 amounted to 1.6 mM. Also, the INH in [2] worked out at 1.29 mM.

Regarding `COc1ccc(C(=O)OC[C@H]2O[C@@H](O[C@]34C[C@@H]5[C@@]6(O)C[C@]3(C)OC(O6)[C@]54COC(=O)c3ccccc3)[C@H](O)[C@@H](O)[C@@H]2O)cc1`, the AP50 in [1] worked out at 2.82 mM. Besides, the INH in assay [2] came to 2.36 mM.

Take `C[C@@]12C[C@@]3(O)OC(O1)[C@]1(COC(=O)c4ccc(O)cc4)[C@@H]3C[C@@]21O[C@@H]1O[C@H](COC(=O)c2ccccc2)[C@@H](O)[C@H](O)[C@H]1O`: the AP50 in [1] was 0.85 mM. In addition, in assay [2], the INH amounted to 0.58 mM.

Turning to `COc1ccc(C(=O)OC[C@@]23[C@@H](OC)O[C@@]4(C)CC(=O)[C@H]2C[C@]34O[C@@H]2O[C@H](COC(=O)c3ccccc3)[C@@H](O)[C@H](O)[C@H]2O)cc1`, the inhibition result in [1] and in assay [2] was “inactive” each time.

For the molecule `COc1cc(C(=O)OC[C@H]2O[C@@H](O[C@@]34C[C@H]5[C@@]3(CO)[C@H]3O[C@]5(O)C[C@]4(C)O3)[C@H](O)[C@@H](O)[C@@H]2O)ccc1O`, the AP50 in assay [1] worked out at 1.12 mM. Further, in assay [2], the INH was 0.89 mM.

As to `C[C@@]12C[C@@]3(O)O[C@@H](O1)[C@]1(COC(=O)c4ccccc4)[C@H]3C[C@@]12O[C@@H]1O[C@H](COC(=O)c2ccccc2)[C@@H](O[C@@H]2O[C@H](CO)[C@@H](O)[C@H](O)[C@H]2O)[C@H](O)[C@H]1O`, the inhibition result in [1] was “inactive”. Moreover, the INH in assay [2] stood at 2.29 mM.

On to `COc1ccc(C(=O)OC[C@]23C4O[C@]5(OC)C[C@](C)(O4)[C@]2(O[C@@H]2O[C@H](COC(=O)c4ccccc4)[C@@H](O)[C@H](O)[C@H]2O)C[C@H]53)cc1`, for which the inhibition result in assay [1] and in assay [2] was “inactive” each time.

Consider `COc1ccc(C(=O)OC[C@H]2O[C@@H](O[C@]34C[C@@H]5C(=O)C[C@]3(C)O[C@H](OC)[C@]54COC(=O)c3ccccc3)[C@H](O)[C@@H](O)[C@@H]2O)cc1`, for which the inhibition entry in assay [1] and in assay [2] was “inactive” throughout.

Consider `COc1ccc(C(=O)OC[C@]23[C@H]4O[C@]5(O)C[C@](C)(O4)[C@@]2(O[C@@H]2O[C@H](CO)[C@@H](O)[C@H](O)[C@H]2O)C[C@H]35)cc1`, for which the AP50 in assay [1] came to 3.67 mM. Further, the INH in assay [2] was determined as 2.67 mM.

Consider `C[C@@]12C[C@@]3(O)O[C@@H](O1)[C@]1(COC(=O)c4ccc(O)cc4)[C@@H]3C[C@]12O[C@@H]1O[C@H](CO)[C@@H](O)[C@H](O)[C@H]1O`, for which the AP50 in assay [1] came to 3.29 mM. In [2], the INH stood at 2.28 mM.

Consider `CO[C@]12C[C@]3(C)OC(O1)[C@]1(COC(=O)c4ccccc4)[C@@H]2C[C@@]31O[C@@H]1O[C@H](COC(=O)c2ccccc2)[C@@H](O)[C@H](O)[C@H]1O`, for which the inhibition entry in [1] and in assay [2] was “inactive” throughout.

Regarding `COc1cc(C(=O)OC[C@H]2O[C@@H](O[C@@]34C[C@H]5[C@@]3(COC(=O)c3ccccc3)[C@H]3O[C@]5(O)C[C@]4(C)O3)[C@H](O)[C@@H](O)[C@@H]2O)ccc1O`, the INH in assay [2] is 2.02 mM.

For the molecule `CO[C@H]1O[C@@]2(C)CC(=O)[C@@H]3C[C@@]2(O[C@@H]2O[C@H](CO)[C@@H](O)[C@H](O)[C@H]2O)[C@]13COC(=O)c1ccc(O)cc1`, the inhibition entry in [1] and in [2] was “inactive” in each case.

On to `C[C@@]12C[C@@]3(O)O[C@@H](O1)[C@]1(COC(=O)c4ccccc4)[C@@H]3C[C@]12O[C@@H]1O[C@H](COC(=O)c2ccc(O)cc2)[C@@H](O)[C@H](O)[C@H]1O`, for which the INH in assay [2] was 0.52 mM.

Consider `C[C@@]12C[C@@]3(O)O[C@@H](O1)[C@]1(COC(=O)c4ccc(O)cc4)[C@H]3C[C@@]12O[C@@H]1O[C@H](COC(=O)c2cc(O)c(O)c(O)c2)[C@@H](O)[C@H](O)[C@H]1O`, for which the inhibition entry in assay [3], in assay [4] and in assay [5] was “Active” throughout. Moreover, the AP50 in assay [1] was found to be 0.25 mM. The inhibition result in assay [6] was “inactive”. For the same molecule, in assay [2], the INH stood at 0.14 mM.

Take `C[C@@]12C[C@@]3(O)O[C@@H](O1)[C@]1(COC(=O)c4ccccc4)[C@@H]3C[C@]12O[C@@H]1O[C@H](COC(=O)c2cc(O)c(O)c(O)c2)[C@@H](O)[C@H](O)[C@H]1O`: the inhibition entry in assay [7], in assay [8] and in assay [9] was “Active” throughout. Moreover, in assay [1], the AP50 was 0.32 mM. For the same molecule, the INH in assay [2] was determined as 0.21 mM. Besides, the inhibition result in [10] was “inactive”.

Take `CO[C@]12C[C@]3(C)O[C@H](O1)[C@]1(COC(=O)c4ccc(O)cc4)[C@H]2C[C@@]13O[C@@H]1O[C@H](CO)[C@@H](O)[C@H](O)[C@H]1O`: the inhibition entry in assay [1] and in assay [2] was “inactive” in each case.

For `C[C@@]12C[C@@]3(O)OC(O1)[C@]1(COC(=O)c4ccc(O)cc4)[C@@H]3C[C@@]21O[C@@H]1O[C@H](COC(=O)c2ccccc2)[C@@H](O[C@@H]2O[C@H](CO)[C@@H](O)[C@H](O)[C@H]2O)[C@H](O)[C@H]1O`, the Activity in [11] is less than 10%; in assay [12], less than 10%; in assay [13], less than 10%; in [14], less than 10%; in assay [15], 89.3%; in assay [16] it was 80.1%. In addition, the AP50 in assay [1] amounted to 0.43 mM. Besides, the INH in assay [2] was 0.33 mM.

Take `COc1ccc(C(=O)OC[C@H]2O[C@@H](O[C@]34C[C@@H]5[C@@]6(O)C[C@]3(C)OC(O6)[C@]54COC(=O)c3ccc(O)cc3)[C@H](O)[C@@H](O)[C@@H]2O)cc1`: the AP50 in [1] was found to be 0.97 mM. In addition, in [2], the INH stood at 0.41 mM.

As for `CO[C@@H]1O[C@@]2(C)CC(=O)[C@H]3C[C@]2(O[C@@H]2O[C@H](COC(=O)c4ccccc4)[C@@H](O)[C@H](O)[C@H]2O)[C@]13COC(=O)c1ccccc1`, the inhibition entry in assay [1] and in assay [2] was “inactive” throughout.

As for `C[C@@]12C[C@@]3(O)O[C@@H](O1)[C@]1(COC(=O)c4ccc(O)cc4)[C@H]3C[C@@]12O[C@@H]1O[C@H](COC(=O)c2ccc(O)cc2)[C@@H](O)[C@H](O)[C@H]1O`, the AP50 in assay [1] is 0.67 mM. Further, the INH in assay [2] came to 0.34 mM.

Regarding `CO[C@H]1O[C@@]2(C)CC(=O)[C@H]3C[C@]2(O[C@@H]2O[C@H](COC(=O)c4ccccc4)[C@@H](O)[C@H](O)[C@H]2O)[C@]13COC(=O)c1ccccc1`, the inhibition result in assay [1] and in [2] was “inactive” each time.
